Results on four molecules are retold here after ChEMBL document CHEMBL1153426, “A structure-based approach to ligand discovery for 2C-methyl-D-erythritol-2,4-cyclodiphosphate synthase: a target for antimicrobial therapy” (J Med Chem, 2009).

The assay is described as follows: Binding affinity to Escherichia coli BL21 (DE3) IspF at 10 degC in pH 7 sodium phosphate buffer by SPR binding assay. The gist of the method: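 Recombinant E. coli IspF expressed in BL21(DE3), >95% pure, amine-coupled to CM5 chip at ~100 μg/mL in 10 mM acetate pH 5.5 (4500–5500 RU). Ligands 0.1 μM–10 mM in 50 mM sodium phosphate pH 7, 2 mM MgCl, 30 μL/min, 10 °C; triplicate injections, blank-subtracted.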

As for `O=C(O)CCCC(=O)Nc1ccc2c(c1)OCO2`, the Kd entry is “Not Active”.

With `NC(=O)CSc1cc(N)nc(N)n1`, the Kd result is on record as “Not Active”.

Take `Nc1nnc(-c2nonc2N)o1`: the Kd entry is on record as “Not Active”.

Regarding `Nc1ccn([C@H]2O[C@@H](CO)[C@H]3OP(=O)(O)O[C@H]32)c(=O)n1` (mixture of isomers), the Kd (read-out: Kd) worked out at 20.5 mM.
